The record followed here is ChEMBL document CHEMBL1130323, “Synthesis and anti-HIV activity of novel N-1 side chain-modified analogs of 1-[(2-hydroxyethoxy)methyl]-6-(phenylthio)thymine (HEPT)” (J Med Chem, 1997).

The structures appear in SMILES notation. pIC50: −log10 of the molar value.

Assay [1] is described as follows: Concentration which reduces the cell viability by 50% (CEM-SS / MT-4). It is filed as functional. The settings on record: Homo sapiens. Put shortly: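 Cytotoxicity measured on uninfected CEM-SS or MT-4 cells by MTT assay in the same experiment as the antiviral test, with cells cultured with graded compound concentrations for 5 days. Formazan read as OD at 540 nm. CC50 is the concentration reducing viability by 50%, calculated from a median effect plot. Means of at least two separate experiments.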

A further assay has as its system MT4. Description: Effective concentration required to achieve 50% inhibition of HIV-1 multiplication in human T-4 lymphoblastoid cell line MT-4 IIIB. The assay is classed as functional, cell-based. The method in brief: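 MT-4 cells infected with 50 TCID50 of HIV-1 IIIB and allowed 30 min adsorption, then washed. Cells were cultured with graded compound concentrations for 5 days. Protection from virus-induced cytopathogenicity was read by MTT reduction to formazan (OD 540 nm). IC50 was taken from a median effect plot. Means of at least two separate experiments.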

Another assay has as its system CEM-SS. The experiment in a line: Effective concentration required to achieve 50% inhibition of HIV-1 multiplication in human T-4 lymphoblastoid cell line CEM-SS/LAI. It is filed as functional, cell-based. Put shortly:
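CEM-SS cells infected with 100 TCID50 of HIV-1 Lai and allowed 30 min adsorption, then free virus was washed off. Cells were cultured with graded compound concentrations for 5 days. Virus production was read as reverse transcriptase activity of virions in culture supernatants. IC50 was taken from a median effect plot. Means of at least two separate experiments.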

In general, CC50 refers to the concentration that lowers cell viability or growth by half. As a reminder, the pIC50 is the negative decadic logarithm of the IC50, by convention in mol/L. As to `CCc1c(Sc2ccccc2)n(C/C=C/c2ccccc2)c(=O)[nH]c1=O`, the CC50 in assay [1] was > 1 µM. Also, the negative-log IC50 (pIC50) is 6.72 in the assay on MT4 and 7.80 in the assay with CEM-SS.

Regarding `Cc1c(Sc2ccccc2)n(C/C=C/C2CCCCC2)c(=O)[nH]c1=O`, the 50% cytotoxic concentration (CC50) in assay [1] was > 1 µM. The negative logarithm of the IC50 (pIC50) with MT4 and in the assay on CEM-SS was < 6.00 in each case.

On to `Cc1c(Sc2ccccc2)n(COCCN(c2ccccc2)c2ccccc2)c(=O)[nH]c1=O`, for which the half-maximal cytotoxic concentration (CC50) in assay [1] was > 1 µM. The pIC50 in the assay with MT4 is < 5.00; in the assay on CEM-SS it was 5.06.

In the case of `Cc1c(Sc2ccccc2)n(COCCNC(=O)c2ccccc2)c(=O)[nH]c1=O`, the 50% cytotoxic concentration (CC50) in assay [1] is > 1 µM. Further, the pIC50 in the assay with MT4 and in the assay on CEM-SS was < 5.00 throughout.

Regarding `Cc1c(Sc2ccccc2)n(COCCNC(=O)CCCl)c(=O)[nH]c1=O`, in assay [1], the CC50 was > 1 µM. The values for the pIC50 in the assay with MT4 and in the assay on CEM-SS were 4.40 and 4.94, respectively.

Turning to `Cc1c(Sc2ccccc2)n(COCCI)c(=O)[nH]c1=O`, the 50% cytotoxic concentration (CC50) in assay [1] was > 1 µM. Besides, the pIC50 with MT4 was < 5.00; in the assay on CEM-SS it was 5.66.

`Cc1c(Sc2ccccc2)n(COCCSc2ccccc2)c(=O)[nH]c1=O`: the CC50 in assay [1] is > 1 µM. For the same compound, the negative logarithm of the IC50 (pIC50) in the assay on CEM-SS was < 6.00.

As to `Cc1c(Sc2ccccc2)n(COCCNC(=O)CNCP(=O)(O)O)c(=O)[nH]c1=O`, the cytotoxic concentration (CC50) in assay [1] is > 1 µM. Further, the negative logarithm of the IC50 (pIC50) in the assay with MT4 and with CEM-SS was < 4.00 in each case.

`CCc1c(Sc2ccccc2)n(COCc2ccccc2)c(=O)[nH]c1=O` showed a negative-log IC50 (pIC50) with MT4 of 8.23.

For the compound `Cc1c(Sc2ccccc2)n(COCCNC(=O)CCP(=O)(O)O)c(=O)[nH]c1=O`, the CC50 in assay [1] was > 1 µM. In addition, the negative-log IC50 (pIC50) in the assay on MT4 and with CEM-SS was < 5.00 throughout.

For the compound `Cc1c(Sc2ccccc2)n(COCCN2CCOCC2)c(=O)[nH]c1=O`, the half-maximal cytotoxic concentration (CC50) in assay [1] is > 1 µM. Also, the pIC50 with MT4 and in the assay on CEM-SS was < 4.00 throughout.

Consider `Cc1c(Sc2ccccc2)n(C/C=C/c2ccc([N+](=O)[O-])s2)c(=O)[nH]c1=O`, for which, in assay [1], the CC50 was > 1 µM. The negative logarithm of the IC50 (pIC50) with MT4 and with CEM-SS was < 6.00 in each case.

Take `Cc1c(Sc2ccccc2)n(COCCSc2ccccn2)c(=O)[nH]c1=O`: the 50% cytotoxic concentration (CC50) in assay [1] is > 1 µM. Moreover, the values for the negative-log IC50 (pIC50) with MT4 and in the assay with CEM-SS were < 6.00 and 6.08, respectively.

As to `CCc1c(Sc2cc(C)cc(C)c2)n(C/C=C/c2cccs2)c(=O)[nH]c1=O`, in assay [1], the CC50 is > 1 µM. Besides, the results for the negative logarithm of the IC50 (pIC50) in the assay on MT4 and with CEM-SS were 7.40 and 7.55, respectively.

In the case of `Cc1c(Sc2ccccc2)n(C/C=C/c2ccco2)c(=O)[nH]c1=O`, in assay [1], the half-maximal cytotoxic concentration (CC50) is > 1 µM. Further, the negative logarithm of the IC50 (pIC50) was < 6.00 in the assay with MT4 and 6.48 in the assay with CEM-SS.

For `CCc1c(Sc2cc(C)cc(C)c2)n(COCc2ccccc2)c(=O)[nH]c1=O`, the pIC50 in the assay on MT4 was 8.49.

Take `CCc1c(Sc2cc(C)cc(C)c2)n(C/C=C/c2ccco2)c(=O)[nH]c1=O`: the CC50 in assay [1] was > 1 µM. In addition, the pIC50 is 7.40 in the assay on MT4 and 8.00 in the assay on CEM-SS.

Take `Cc1c(Sc2ccccc2)n(COCCBr)c(=O)[nH]c1=O`: the CC50 in assay [1] is > 1 µM. In addition, the pIC50 in the assay with MT4 is 5.55; in the assay on CEM-SS it was 6.12.

`Cc1c(Sc2ccccc2)n(C/C=C/c2cccnc2)c(=O)[nH]c1=O`: in assay [1], the CC50 is > 1 µM. The negative-log IC50 (pIC50) is 7.00 with MT4 and 6.82 in the assay with CEM-SS.

In the case of `Cc1c(Sc2ccccn2)n(COCCSc2ccccn2)c(=O)[nH]c1=O`, the cytotoxic concentration (CC50) in assay [1] was > 1 µM. Moreover, the negative-log IC50 (pIC50) was 5.10 with MT4 and 6.36 in the assay with CEM-SS.

Turning to `Cc1c(Sc2ccccn2)n(COCCSc2ccccc2)c(=O)[nH]c1=O`, in assay [1], the cytotoxic concentration (CC50) was > 1 µM. The negative logarithm of the IC50 (pIC50) in the assay on MT4 was < 6.00; with CEM-SS it was 6.00.

For the compound `Cc1c(Sc2ccccc2)n(COCCN2CCNCC2)c(=O)[nH]c1=O`, the CC50 in assay [1] was > 1 µM. In addition, the pIC50 with MT4 and in the assay on CEM-SS was < 5.00 in each case.

Regarding `Cc1c(Sc2ccccc2)n(C/C=C/c2cc3ccccc3o2)c(=O)[nH]c1=O`, in assay [1], the CC50 is > 1 µM. Besides, the pIC50 in the assay with MT4 and with CEM-SS was < 6.00 each time.

With `Cc1c(Sc2ccccc2)n(C/C=C/c2cccs2)c(=O)[nH]c1=O`, the cytotoxic concentration (CC50) in assay [1] is > 1 µM. Besides, the values for the pIC50 in the assay with MT4 and in the assay on CEM-SS were < 6.00 and 6.85, respectively.

In the case of `Cc1c(Sc2ccccc2)n(C/C=C/c2ccccc2)c(=O)[nH]c1=O`, the half-maximal cytotoxic concentration (CC50) in assay [1] was > 1 µM. Moreover, the pIC50 in the assay on MT4 was 5.60; in the assay with CEM-SS it was 6.64.

As for `Cc1c(Sc2ccccc2)n(COCCNc2ccccc2)c(=O)[nH]c1=O`, the half-maximal cytotoxic concentration (CC50) in assay [1] is > 1 µM. Besides, the results for the negative logarithm of the IC50 (pIC50) in the assay on MT4 and in the assay with CEM-SS were 6.00 and 7.26, respectively.

In the case of `CCc1c(Sc2cc(C)cc(C)c2)n(C/C=C/c2ccccc2)c(=O)[nH]c1=O`, in assay [1], the CC50 was > 1 µM. For the same compound, the negative-log IC50 (pIC50) with CEM-SS is 7.51.

Regarding `Cc1c(Sc2ccccc2)n(COCCO)c(=O)[nH]c1=O` [HEPT], the CC50 in assay [1] was > 1 µM. The pIC50 was 4.96 with MT4 and 5.70 in the assay on CEM-SS.

`Cc1c(Sc2ccccc2)n(COCCN)c(=O)[nH]c1=O`: the half-maximal cytotoxic concentration (CC50) in assay [1] is > 1 µM. Besides, the pIC50 in the assay on CEM-SS was 4.51.

In the case of `Cc1c(Sc2ccccc2)n(COCc2ccccc2)c(=O)[nH]c1=O`, in assay [1], the CC50 was > 1 µM. Further, the pIC50 was 6.13 in the assay with MT4 and 7.05 in the assay with CEM-SS.

Turning to `CCc1c(Sc2ccccc2)n(C/C=C/c2ccc([N+](=O)[O-])s2)c(=O)[nH]c1=O`, the half-maximal cytotoxic concentration (CC50) in assay [1] was > 1 µM. Besides, the values for the negative-log IC50 (pIC50) with MT4 and in the assay on CEM-SS were < 6.00 and 6.03, respectively.

Regarding `CCc1c(Sc2ccccc2)n(C/C=C/c2ccco2)c(=O)[nH]c1=O`, the 50% cytotoxic concentration (CC50) in assay [1] is > 1 µM. The pIC50 in the assay with MT4 is 6.77; with CEM-SS, 8.10.

As for `Cc1c(Sc2ccccc2)n(COCCN(C(=O)c2ccccc2)C(=O)c2ccccc2)c(=O)[nH]c1=O`, the half-maximal cytotoxic concentration (CC50) in assay [1] is > 1 µM. In addition, the pIC50 in the assay on MT4 and in the assay with CEM-SS was < 6.00 in each case.

As to `CCc1c(Sc2ccccc2)n(C/C=C/c2cccs2)c(=O)[nH]c1=O`, the CC50 in assay [1] is > 1 µM. The negative-log IC50 (pIC50) was 7.10 with MT4 and 8.10 with CEM-SS.

On to `Cc1c(Sc2ccccc2)n(COCCN(CC#N)CC#N)c(=O)[nH]c1=O`, for which the half-maximal cytotoxic concentration (CC50) in assay [1] was > 1 µM. The pIC50 in the assay with MT4 is < 4.00; in the assay on CEM-SS it was 4.56.

Take `CCc1c(Sc2ccccc2)n(C/C=C/c2cc3ccccc3o2)c(=O)[nH]c1=O`: the CC50 in assay [1] was > 1 µM. Further, the negative logarithm of the IC50 (pIC50) in the assay on MT4 is < 6.00; with CEM-SS it was 7.42.
